“Also recorded” adds a separate entry of the source. Like-named read-outs stand apart in the source and are kept apart here. One block for each compound: values may come before it.
Tests used:
PAR1 [1] = biological target: T1, PAR1 (Homo sapiens, UniProt P25116); assay: intracellular calcium mobilization; assay type: cell-based; conditions: for activity in the iCa2+ assay (in words): EA.hy926 cells, TFLLRN-NH2
T1 sequence (P25116 22-425): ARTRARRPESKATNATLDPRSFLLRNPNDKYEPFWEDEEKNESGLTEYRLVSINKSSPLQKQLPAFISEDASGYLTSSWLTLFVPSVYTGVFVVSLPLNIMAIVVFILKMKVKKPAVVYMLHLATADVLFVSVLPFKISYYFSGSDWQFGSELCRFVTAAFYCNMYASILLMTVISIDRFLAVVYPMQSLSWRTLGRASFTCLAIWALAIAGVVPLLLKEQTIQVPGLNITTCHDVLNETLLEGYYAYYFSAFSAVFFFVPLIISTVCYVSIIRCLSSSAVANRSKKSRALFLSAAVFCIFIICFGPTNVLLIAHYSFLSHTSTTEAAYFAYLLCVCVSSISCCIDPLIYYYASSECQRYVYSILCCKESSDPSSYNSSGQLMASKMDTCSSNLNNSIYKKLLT
Outline: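 Adherent EA.hy926 endothelial cells in 96-well plates; intracellular Ca2+ mobilization triggered by PAR1 tethered-ligand peptide TFLLRN-NH2 (5 µM). Single-point screen: test compound at 10 µM, % inhibition from n = 4 wells unless noted, with SEM. IC50: 3 wells per concentration, curves fitted by 4-variable non-linear regression. Summary IC50 is the average of independent assays. Selectivity run used agonist at 3.16 µM.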

PAR1 [2] = biological target: T1, PAR1; conditions: cited from earlier work
[3] = after 5 h; cited from earlier work
[4] = cited from earlier work
platelets = conditions: cited from earlier work
[5] = biological target: SERT (serotonin transporter) (Homo sapiens, UniProt P31645); assay: PDSP radioligand binding, SERT; conditions: read-out: mean % inhibition of binding, SERT
Chain of SERT (serotonin transporter) (P31645 whole entry, species assumed): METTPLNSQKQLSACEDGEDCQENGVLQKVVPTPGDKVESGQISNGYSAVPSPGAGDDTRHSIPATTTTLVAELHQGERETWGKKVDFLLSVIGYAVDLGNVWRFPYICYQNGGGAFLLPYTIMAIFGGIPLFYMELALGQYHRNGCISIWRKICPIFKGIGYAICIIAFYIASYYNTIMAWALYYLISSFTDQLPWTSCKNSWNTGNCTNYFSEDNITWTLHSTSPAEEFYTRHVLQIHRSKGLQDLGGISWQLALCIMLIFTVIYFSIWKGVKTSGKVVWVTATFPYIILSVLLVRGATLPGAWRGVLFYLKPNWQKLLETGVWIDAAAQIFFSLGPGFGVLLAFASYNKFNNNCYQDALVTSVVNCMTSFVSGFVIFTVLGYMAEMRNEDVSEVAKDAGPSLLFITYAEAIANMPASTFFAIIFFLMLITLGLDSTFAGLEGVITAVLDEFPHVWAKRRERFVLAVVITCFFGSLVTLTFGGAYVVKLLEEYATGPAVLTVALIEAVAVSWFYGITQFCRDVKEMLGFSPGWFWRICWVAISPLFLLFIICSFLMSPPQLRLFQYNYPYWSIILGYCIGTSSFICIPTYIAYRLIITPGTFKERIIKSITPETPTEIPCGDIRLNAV

human washed platelets = assay: human platelet aggregation assay; assay type: cell-based; conditions: parmodulin 10 μM, SFLLRN-NH2 1.5 μM
Outline: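 Washed human platelets were incubated with test compound (10 µM), then stimulated with PAR1/2 agonist SFLLRN-NH2 (1.5 µM). Aggregation traces were recorded against DMSO vehicle control traces.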

tissue factor (TF) mRNA = assay: qPCR assay of TNF-α induced tissue factor expression in HUVEC; assay type: cell-based, human; conditions: 10 μM, TNF-α 25 ng/mL added at 1 h, mRNA at 4 h
Outline: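 HUVEC were treated with test compound (10 µM) at t = 0 and TNF-α (25 ng/mL) at t = 1 h. Tissue factor mRNA was quantified by qPCR at t = 4 h, n = 3. Analysis by one-way ANOVA with Bonferroni multiple-comparisons test.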

PAR2 = biological target: T2, PAR2 (Homo sapiens, UniProt P55085); assay: PAR2; assay type: cell-based; conditions: parmodulins 10 μM, vorapaxar 0.316 μM; SLIGKV-NH2 3.16 μM
T2 sequence (P55085 26-397): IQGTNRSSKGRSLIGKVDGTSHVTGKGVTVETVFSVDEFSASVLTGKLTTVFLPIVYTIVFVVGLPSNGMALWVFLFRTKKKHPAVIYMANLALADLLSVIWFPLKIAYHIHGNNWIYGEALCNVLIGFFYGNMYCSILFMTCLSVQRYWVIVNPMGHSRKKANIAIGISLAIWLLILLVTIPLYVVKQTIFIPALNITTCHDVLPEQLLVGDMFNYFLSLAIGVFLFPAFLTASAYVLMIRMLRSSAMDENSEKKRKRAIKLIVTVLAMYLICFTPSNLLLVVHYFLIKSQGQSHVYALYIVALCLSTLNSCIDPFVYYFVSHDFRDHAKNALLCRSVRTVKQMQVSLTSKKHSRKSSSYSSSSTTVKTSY
Outline: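 Intracellular Ca2+ mobilization assay in EA.hy926 endothelial cells. Cells were pretreated with test compound (10 µM) or reference antagonist (0.316 µM), then stimulated with PAR2 agonist SLIGKV-NH2 (3.16 µM). A parallel run stimulated with PAR1 agonist TFLLRN-NH2 at 3.16 µM.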

[6] = human liver microsome stability; assay type: in vitro ADME; conditions: 1 h
PAR1 [7] = biological target: T1, PAR1; assay type: cell-based; conditions: increasing concentrations of antagonist
Outline: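 EA.hy926 endothelial cells; Ca2+ mobilization concentration-response curves for PAR1 agonist TFLLRN-NH2 were recorded at several increasing concentrations of test compound. Agonist efficacy was compared across antagonist levels.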

hepG2 cells = assay: cytotoxicity in hepG2 cells; assay type: cell-based; conditions: human hepG2 cells
[8] = biological target: 5HT-5A (5-hydroxytryptamine receptor) (Homo sapiens, UniProt P47898); assay: PDSP radioligand binding, 5HT-5A; conditions: read-out: mean % inhibition of binding, 5HT-5A
Chain of 5HT-5A (5-hydroxytryptamine receptor) (P47898 whole entry, species assumed): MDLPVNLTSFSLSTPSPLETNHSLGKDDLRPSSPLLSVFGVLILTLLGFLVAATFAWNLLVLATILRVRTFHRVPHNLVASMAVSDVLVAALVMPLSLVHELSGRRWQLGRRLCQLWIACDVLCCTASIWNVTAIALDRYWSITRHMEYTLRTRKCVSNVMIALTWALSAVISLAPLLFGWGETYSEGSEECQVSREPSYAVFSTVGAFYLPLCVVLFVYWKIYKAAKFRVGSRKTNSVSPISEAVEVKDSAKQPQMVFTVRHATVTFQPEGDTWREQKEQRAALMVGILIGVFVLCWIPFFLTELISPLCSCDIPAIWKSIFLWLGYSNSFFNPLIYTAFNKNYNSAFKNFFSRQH

Structure (SMILES): CC(C)CC(=O)Nc1cccc(NC(=O)c2ccccc2Br)c1 [compound 2]
activity in the endothelial iCa2+ assay (in words) (PAR1 [2]; EA.hy926 cells): mediocre inhibition
stability in mouse plasma, % remaining [3]: 65%
solubility in water with 1% DMSO [4]: 9 µM
inhibition in the platelet P-selectin assay (in words) (platelets): equipotent to ML161

Structure (SMILES): C#CCCC(=O)Nc1cccc(NC(=O)c2ccccc2Br)c1 [compound 11]
activity in the iCa2+ assay (in words) (PAR1 [1]): decreased efficacy and/or potency

Structure (SMILES): CCCC(=O)Nc1cccc(NC(=O)c2ccccc2Br)c1 [ML161]
inhibition at 10 µM [5]: -44%
stability in mouse plasma, % remaining [3]: 2%
inhibition of platelet aggregation (human washed platelets): Complete inhibition
effect on TNF-α induced TF expression (mRNA) (tissue factor (TF) mRNA): blocked the ~3-fold increase in TF expression
PAR2 activity? (PAR2): None observed
Microsomal stability [6]: 99% (1 h, human)

Structure (SMILES): O=C(Nc1cccc(NC(=O)c2ccccc2Br)c1)c1cnco1 [NRD-21, N-[3-(2-bromobenzamido)phenyl]-1,3-oxazole-5-carboxamide]
inhibition at 10 µM [5]: -44%
effect on the efficacy of the PAR1 agonist TFLLRN-NH2 (PAR1 [7]): reduction in efficacy
inhibition of platelet aggregation (human washed platelets): Complete inhibition
activity in the iCa2+ assay (in words) (PAR1 [1]; listed as 38): very good inhibition; also recorded: much better efficacy than 39
effect on TNF-α induced TF expression (mRNA) (tissue factor (TF) mRNA): below baseline levels
Cytotoxicity (CC50) (hepG2 cells): no measurable toxicity
PAR2 activity? (PAR2): None observed
inhibition at 10 µM [8]: -31%

Structure (SMILES): CCCCC(=O)Nc1cccc(NC(=O)c2ccccc2Br)c1 [compound 10]
activity in the iCa2+ assay (in words) (PAR1 [1]): decreased efficacy and/or potency

Structure (SMILES): CCCCNc1cccc(NC(=O)c2ccccc2Br)c1 [compound 5]
activity in the iCa2+ assay (in words) (PAR1 [2]; as previously reported): very good activity

Structure (SMILES): O=C(Nc1cccc(NC(=O)C2CCCC2)c1)c1ccccc1Br [compound 3]
activity in the iCa2+ assay (in words) (PAR1 [1]): moderate inhibition

Structure (SMILES): CCC(C)C(=O)Nc1cccc(NC(=O)c2ccccc2Br)c1 (centres unmarked) [compound 7]
activity in the iCa2+ assay (in words) (PAR1 [1]): weak efficacy

Structure (SMILES): CCC(=O)Nc1cccc(NC(=O)c2ccccc2Br)c1 [compound 8]
activity in the iCa2+ assay (in words) (PAR1 [1]): decreased activity

Now from value to compound:

activity in the iCa2+ assay (in words) (PAR1 [1]): steep drop in efficacy
Structure (SMILES): CCCNCc1cccc(NC(=O)c2ccccc2Br)c1 [compound 28]

activity in the iCa2+ assay (in words) (PAR1 [1]): only modest inhibition
Structure (SMILES): O=C(Nc1cccc(NC(=O)C2CCCO2)c1)c1ccccc1Br (centres unmarked) [compound 36]

activity in the iCa2+ assay (in words) (PAR1 [1]): weak activity
Structure (SMILES): COCCNc1cccc(NC(=O)c2ccccc2Br)c1 [compound 27]

activity in the iCa2+ assay (in words) (PAR1 [1]): complete loss of activity
Structure (SMILES): CN(C)CC(=O)Nc1cccc(NC(=O)c2ccccc2Br)c1 [compound 25]

activity in the iCa2+ assay (in words) (PAR1 [1]): evidence of activation
Structure (SMILES): O=C(Nc1cccc(N2CCCC2)c1)c1ccccc1Br [compound 30]

activity in the iCa2+ assay (in words) (PAR1 [1]): very good inhibition
inhibition of PAR1 (PAR1 [1]; selectivity study: parmodulin 10 μM, TFLLRN-NH2 3.16 μM): less than 75%
Structure (SMILES): O=C(Nc1cccc(NC(=O)c2ccccc2Br)c1)c1cocn1 [compound 39]

activity in the iCa2+ assay (in words) (PAR1 [1]): moderate activity
Structure (SMILES): CCCCOc1cccc(NC(=O)c2ccccc2Br)c1 [compound 24]

activity in the iCa2+ assay (in words) (PAR1 [1]): only modest inhibition
Structure (SMILES): O=C(Nc1cccc(NC(=O)C2CCOC2)c1)c1ccccc1Br (centres unmarked) [compound 37]

activity in the iCa2+ assay (in words) (PAR1 [1]): evidence of activation
Structure (SMILES): O=C(Nc1cccc(NC2CCCC2)c1)c1ccccc1Br [compound 29]

activity in the iCa2+ assay (in words) (PAR1 [1]): weak activity
Structure (SMILES): CCCN(CCC)c1cccc(NC(=O)c2ccccc2Br)c1 [compound 26]

From PMC6706283 (Bioorganic & medicinal chemistry, 2019)
